Data published in ChEMBL document CHEMBL3758117, “Discovery of indeno[1,2-b]quinoxaline derivatives as potential anticancer agents” (Eur J Med Chem, 2016).
Active and inactive are the calls of the source. The rule behind the calls is not given here.

Legend:
[1] = Selectivity index, ratio of IC50 for human MRC5 cells to IC50 for human H1299 cells; assay type: functional
[2] = Cell cycle arrest in human HuH7 cells assessed as accumulation at S phase at 5 uM for 24 hrs by propidium iodide staining based flow cytometry (reference value: 11.4 +/- 2.4%); assay type: functional; conditions: Huh-7
[3] = Effect on total protein expression of Akt in human HuH7 cells at 1 to 10 uM after 24 hrs by immunoblot analysis; assay type: cell-based; conditions: huh-7, 24 h
How it was run: (§1)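 Huh-7 cells were treated with DMSO or compound at 1, 5 and 10 μM for 24 h. Cells were lysed in NP-40 buffer with protease and phosphatase inhibitors, and protein was measured by Bradford. Lysate protein was resolved by SDS-PAGE and transferred to PVDF. Membranes were blocked in 5% milk, probed with primary antibodies for 2 h and secondary antibodies for 30 min, and detected by ECL, with β-actin as loading control.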

[4] = Cell cycle arrest in human HuH7 cells assessed as accumulation at G1 phase at 5 uM for 24 hrs by propidium iodide staining based flow cytometry (reference value: 62.1 +/- 1.4%); assay type: functional; conditions: Huh-7
[5] = system: Huh-7; assay: Selectivity index, ratio of IC50 for human MRC5 cells to IC50 for human HuH7 cells; assay type: functional
[6] = Downregulation of cyclin A expression in human HuH7 cells at 1 to 10 uM after 24 hrs by immunoblot analysis; assay type: functional, cell-based; conditions: Huh-7; how it was run: as §1
[7] = Antiproliferative activity against human H1299 cells after 72 hrs by XTT assay; assay type: functional, cell-based; conditions: NCI-H1299, 72 h
How it was run: (§2)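 Cells kept as monolayers in DMEM with 10% FBS, penicillin, streptomycin and amphotericin at 37°C, 5% CO2. Seeded at 5 x 10³ cells/well and exposed to compound for 72 h in medium with 10% FBS. XTT plus electron-coupling reagent added, 4 h at 37°C, absorbance read at 492 nm. Percent of control growth uses mean absorbance (n = 3). The 50% value is taken from the linear portion of the curve.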

[8] = target: T1, DNA topoisomerase 1 (Homo sapiens) (UniProt P11387); assay: Inhibition of human DNA topoisomerase 1-mediated relaxation of supercoiled pBR322 DNA at 10 uM after 30 mins by ethidium bromide staining based agarose gel electrophoresis
T1 sequence (whole entry): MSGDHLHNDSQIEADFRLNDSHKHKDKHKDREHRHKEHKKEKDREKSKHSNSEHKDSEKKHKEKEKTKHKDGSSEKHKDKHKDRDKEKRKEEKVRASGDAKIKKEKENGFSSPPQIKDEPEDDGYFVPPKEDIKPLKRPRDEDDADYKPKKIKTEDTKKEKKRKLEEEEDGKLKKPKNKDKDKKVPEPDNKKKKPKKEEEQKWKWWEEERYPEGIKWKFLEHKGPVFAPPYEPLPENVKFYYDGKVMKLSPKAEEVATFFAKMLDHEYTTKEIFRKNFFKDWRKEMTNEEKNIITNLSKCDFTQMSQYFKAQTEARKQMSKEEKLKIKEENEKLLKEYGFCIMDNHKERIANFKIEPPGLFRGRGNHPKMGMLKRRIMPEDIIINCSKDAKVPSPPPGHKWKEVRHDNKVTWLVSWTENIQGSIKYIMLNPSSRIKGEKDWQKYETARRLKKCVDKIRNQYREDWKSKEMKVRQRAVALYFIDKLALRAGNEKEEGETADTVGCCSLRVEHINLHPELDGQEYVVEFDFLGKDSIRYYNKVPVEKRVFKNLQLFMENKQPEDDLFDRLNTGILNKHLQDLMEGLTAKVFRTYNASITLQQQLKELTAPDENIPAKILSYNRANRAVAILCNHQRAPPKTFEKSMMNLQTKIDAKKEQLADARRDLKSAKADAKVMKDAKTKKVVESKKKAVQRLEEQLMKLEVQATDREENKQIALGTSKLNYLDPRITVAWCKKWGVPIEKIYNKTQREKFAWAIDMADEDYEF
How it was run: (§3)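 Human topo I or topo II (2 units) was reacted with 0.2 μg supercoiled pBR322 in 20 μl Tris-HCl pH 7.5 containing KCl, DTT, EDTA, MgCl2 and BSA, with DMSO held at 0.5%, for 30 min at 37°C. The reaction was stopped with SDS. Samples were run on 1% agarose in Tris-acetate/EDTA at 1.5 V/cm for 2-3 h and stained with ethidium bromide. Relaxation was quantified by densitometry of the supercoiled band area.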

[9] = Induction of apoptosis in human HuH7 cells assessed as upregulation of activated caspase 3 at 1 to 10 uM after 24 hrs by Western blot analysis; assay type: functional, cell-based; conditions: Huh-7; how it was run: as §1
[10] = system: MRC5; assay: Selectivity index, ratio of IC50 for human MRC5 cells to IC50 for human PC3 cells; assay type: functional
[11] = Induction of apoptosis in human HuH7 cells assessed as upregulation of activated caspase 7 at 1 to 10 uM after 24 hrs by Western blot analysis; assay type: functional, cell-based; conditions: Huh-7; how it was run: as §1
[12] = Cell cycle arrest in human HuH7 cells assessed as accumulation at sub G1 phase at 10 uM for 24 hrs by propidium iodide staining based flow cytometry (reference value: 1.3 +/- 0.7%); assay type: functional; conditions: Huh-7
[13] = Antiproliferative activity against human PC3 cells after 72 hrs by XTT assay; assay type: functional, cell-based; conditions: PC-3, 72 h; how it was run: as §2
[14] = Induction of apoptosis in human HuH7 cells assessed as upregulation of Bad expression at 1 to 10 uM after 24 hrs by Western blot analysis; assay type: functional, cell-based; conditions: Huh-7
[15] = system: Huh-7; assay: Induction of apoptosis in human HuH7 cells assessed as cell shrinkage at 5 uM after 24 hrs by light microscopy; assay type: functional, cell-based
[16] = system: MRC5; assay: Selectivity index, ratio of IC50 for human MRC5 cells to IC50 for human MDA-MB-231 cells; assay type: functional
[17] = Cell cycle arrest in human HuH7 cells assessed as accumulation at S phase at 1 uM for 24 hrs by propidium iodide staining based flow cytometry (reference value: 11.4 +/- 2.4%); assay type: functional; conditions: Huh-7
[18] = Cell cycle arrest in human HuH7 cells assessed as accumulation at G1 phase at 10 uM for 24 hrs by propidium iodide staining based flow cytometry (reference value: 62.1 +/- 1.4%); assay type: functional; conditions: Huh-7
[19] = Cell cycle arrest in human HuH7 cells assessed as accumulation at G1 phase at 1 uM for 24 hrs by propidium iodide staining based flow cytometry (reference value: 62.1 +/- 1.4%); assay type: functional; conditions: Huh-7
[20] = Cell cycle arrest in human HuH7 cells assessed as accumulation at G2/M phase at 10 uM for 24 hrs by propidium iodide staining based flow cytometry (reference value: 25.2 +/- 3.5%); assay type: functional; conditions: Huh-7
[21] = target: DNA topoisomerase 2-alpha (Homo sapiens) (UniProt P11388); assay: Inhibition of human DNA topoisomerase 2-mediated relaxation of supercoiled pBR322 DNA at 10 uM after 30 mins by ethidium bromide staining based agarose gel electrophoresis; how it was run: as §3
[22] = system: Huh-7; assay: Antitumor activity against human HuH7 cells xenografted in zebrafish assessed as reduction in tumor size after 24 to 48 hrs post injection by fluorescence microscopy; assay type: functional, cell-based
How it was run: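 About 100 Huh-7 cells were implanted into the yolk sac of anesthetized 48 hpf zebrafish embryos. Embryos were then kept in water containing compound at 0.1 to 2.0 μg/ml for 24 and 48 h post-injection. Embryos were imaged by fluorescence microscopy, with red fluorescence intensity taken as proportional to xenograft tumor size.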

[23] = Antiproliferative activity against human HuH7 cells after 72 hrs by XTT assay; assay type: functional, cell-based; conditions: Huh-7, 72 h; how it was run: as §2

Sequence of DNA topoisomerase 2-alpha (Homo sapiens) (P11388 whole entry): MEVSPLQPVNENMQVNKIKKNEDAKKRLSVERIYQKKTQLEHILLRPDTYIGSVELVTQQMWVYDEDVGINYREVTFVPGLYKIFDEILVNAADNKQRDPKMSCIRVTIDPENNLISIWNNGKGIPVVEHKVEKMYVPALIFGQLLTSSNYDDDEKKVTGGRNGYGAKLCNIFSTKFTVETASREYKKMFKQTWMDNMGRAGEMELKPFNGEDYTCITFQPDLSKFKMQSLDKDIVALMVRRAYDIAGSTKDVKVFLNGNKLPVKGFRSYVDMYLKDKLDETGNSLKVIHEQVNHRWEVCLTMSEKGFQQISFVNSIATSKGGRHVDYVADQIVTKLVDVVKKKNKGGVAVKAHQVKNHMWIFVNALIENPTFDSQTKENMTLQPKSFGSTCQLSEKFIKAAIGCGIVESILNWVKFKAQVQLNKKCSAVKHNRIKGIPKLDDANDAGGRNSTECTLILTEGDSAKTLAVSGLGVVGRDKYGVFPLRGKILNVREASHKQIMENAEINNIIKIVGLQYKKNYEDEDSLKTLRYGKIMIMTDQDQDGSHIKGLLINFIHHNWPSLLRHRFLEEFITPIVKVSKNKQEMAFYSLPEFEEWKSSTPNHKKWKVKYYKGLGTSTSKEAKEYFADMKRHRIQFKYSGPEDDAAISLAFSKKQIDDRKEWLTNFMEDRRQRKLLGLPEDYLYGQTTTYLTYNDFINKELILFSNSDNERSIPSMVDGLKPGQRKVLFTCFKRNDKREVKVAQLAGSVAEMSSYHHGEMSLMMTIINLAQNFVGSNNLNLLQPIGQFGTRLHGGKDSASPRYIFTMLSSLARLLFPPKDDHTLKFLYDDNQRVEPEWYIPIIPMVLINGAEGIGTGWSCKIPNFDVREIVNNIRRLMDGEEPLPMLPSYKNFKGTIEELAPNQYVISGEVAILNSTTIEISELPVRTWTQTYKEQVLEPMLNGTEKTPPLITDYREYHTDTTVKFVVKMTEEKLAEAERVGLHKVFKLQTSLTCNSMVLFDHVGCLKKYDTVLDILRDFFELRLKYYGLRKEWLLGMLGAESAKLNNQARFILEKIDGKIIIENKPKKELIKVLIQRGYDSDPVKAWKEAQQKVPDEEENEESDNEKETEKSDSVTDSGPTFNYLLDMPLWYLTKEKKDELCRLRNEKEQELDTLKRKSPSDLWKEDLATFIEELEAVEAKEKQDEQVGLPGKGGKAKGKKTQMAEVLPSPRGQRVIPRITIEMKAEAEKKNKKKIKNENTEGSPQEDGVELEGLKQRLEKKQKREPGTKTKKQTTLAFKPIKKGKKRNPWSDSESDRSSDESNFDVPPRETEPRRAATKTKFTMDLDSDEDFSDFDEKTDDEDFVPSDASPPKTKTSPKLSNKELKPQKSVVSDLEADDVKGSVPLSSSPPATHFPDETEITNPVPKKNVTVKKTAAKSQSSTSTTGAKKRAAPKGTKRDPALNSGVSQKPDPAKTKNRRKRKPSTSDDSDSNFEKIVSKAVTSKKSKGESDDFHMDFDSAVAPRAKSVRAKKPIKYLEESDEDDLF

CN(C)CCCNC(=O)c1cccc2nc3c(nc12)-c1ccccc1/C3=N\OCCCN(C)C.Cl
Ratio IC50 [1]: 5.45
Activity [2]: 30.5%
Activity [3]: Non-toxic
Activity [4]: 35.1%
Ratio IC50 [5]: 49.23
Activity [6]: Active
IC50 [7]: 5780 nM
inhibition [8]: Active
Activity [9]: Dose-dependent effect
Ratio IC50 [10]: 38.43
Activity [11]: Dose-dependent effect
Activity [12]: 23.4%
IC50 [13]: 820 nM
Activity [14]: Dose-dependent effect
Activity [15]: Active
Ratio IC50 [16]: 36.22
Activity [17]: 21.6%
Activity [18]: 30.4%
Activity [19]: 55.3%
Activity [20]: 7.8%
topoisomerase 2 inhibition (active/not active) [21]: Active
inhibition [22]: Dose-dependent effect
IC50 [23]: 640 nM
